The test concerns Rattus norvegicus. The test is described as follows: Antiinflammatory activity in Wistar rat assessed as inhibition of carrageenan-induced paw edema at 150 mg/kg, po administered 1 hr before carrageenan challenge measured after 3 hrs relative to vehicle treated control. It is filed as functional. The procedure, abridged:
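Male Wistar rats given aspirin orally at 150 mg/kg, 1 h before intraplantar carrageenan (0.1 mL of 1% suspension) into the right hind paw. Hind paw edema read by plethysmometer 3 h after carrageenan; reduction taken relative to vehicle group.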
Background: In the carrageenan paw model, swelling and tenderness develop within hours.

Consider 1 compound from ChEMBL document CHEMBL1914427, “Design, synthesis and biological evaluation of benzo[1.3.2]dithiazolium ylide 1,1-dioxide derivatives as potential dual cyclooxygenase-2/5-lipoxygenase inhibitors” (Bioorg Med Chem, 2011).

As to `CC(=O)Oc1ccccc1C(=O)O` [ASPIRIN], the inhibition in vivo at 150 mg/kg was determined as 38%.

A word on the inhibition in vivo: it is the share of the control response that was lost under treatment.
